Values joined by “and” are separate entries in the source; they are usually repeats but may differ in a detail not shown here. Identical values can stand only once.
How the values were obtained:
Bax [1] = test: Bax cleavage in PMN lysates, Western blot; format: cell-based, human; details: PMN lysate, 16 h; proteins 1 μM, peptides 100 μM; six donors
caspase-8 [2] = test: Caspase-8 cleavage in PMN lysates, Western blot; format: cell-based, human; details: PMN lysate, 16 h; proteins 1 μM, peptides 100 μM; six donors
caspase-3 [3] = test: Caspase-3 cleavage in PMN lysates, Western blot; format: cell-based, human; details: PMN lysate, 16 h; proteins 1 μM, peptides 100 μM; six donors
Akt [4] = test: Akt phosphorylation in PMNs, Western blot; format: cell-based, human; details: PMN stimulated with 1 nM PMA, 30 min, 37 °C; proteins 1 μM, peptides 100 μM
Summary of the method: (§1)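 Human PMNs stimulated with 1 nM PMA were incubated with ligands for 30 min at 37°C in HBSS with 1 mM CaCl₂, 1 mM MgCl₂, 0.1% BSA, pH 7.4. Cells were lysed in ice-cold Tris/EDTA/detergent buffer with phosphatase and protease inhibitors. Equal protein was immunoblotted for phospho- and total Akt or ERK1/2, with actin. Inhibition arm: 20 min pretreatment at 37°C with 10 μM Akt inhibitor, 50 μM PD98059, 50 nM NIF, or F(ab′)₂ anti-αM or anti-MHC-1 (20 μg/ml), then 1 μM Plg.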

ERK1/2 [5] = test: ERK1/2 phosphorylation in PMNs, Western blot; format: cell-based, human; details: PMN stimulated with 1 nM PMA, 30 min, 37 °C; proteins 1 μM, peptides 100 μM
Summary of the method: as §1

αMβ2 = αMβ2 clustering on PMNs, fluorescence microscopy; format: cell-based, human; details: 4 h, 37 °C; proteins 1 μM, peptides 100 μM; anti-αM OKMI staining; four donors
Summary of the method: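 Human PMNs were exposed to ligands (proteins 1 μM, peptides 100 μM) for 4 h at 37°C, or to 1 μM Plg together with clustering inhibitors at the final concentrations used in apoptosis assays. Cells were fixed in 4% paraformaldehyde and stained with anti-αM mAb OKMI plus Alexa 488 goat anti-mouse IgG. They were cytospun, mounted and imaged by fluorescence microscopy (×40/0.7 NA); PMNs came from four donors.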

[6] = biological target: recombinant purified integrin αMβ2 (Homo sapiens, UniProt P05107+P11215); test: Solid-phase binding to purified αMβ2; details: higher for Plg than for Ang(1–4)
Sequence of recombinant purified integrin αMβ2 (P05107 23-769, other chains not shown): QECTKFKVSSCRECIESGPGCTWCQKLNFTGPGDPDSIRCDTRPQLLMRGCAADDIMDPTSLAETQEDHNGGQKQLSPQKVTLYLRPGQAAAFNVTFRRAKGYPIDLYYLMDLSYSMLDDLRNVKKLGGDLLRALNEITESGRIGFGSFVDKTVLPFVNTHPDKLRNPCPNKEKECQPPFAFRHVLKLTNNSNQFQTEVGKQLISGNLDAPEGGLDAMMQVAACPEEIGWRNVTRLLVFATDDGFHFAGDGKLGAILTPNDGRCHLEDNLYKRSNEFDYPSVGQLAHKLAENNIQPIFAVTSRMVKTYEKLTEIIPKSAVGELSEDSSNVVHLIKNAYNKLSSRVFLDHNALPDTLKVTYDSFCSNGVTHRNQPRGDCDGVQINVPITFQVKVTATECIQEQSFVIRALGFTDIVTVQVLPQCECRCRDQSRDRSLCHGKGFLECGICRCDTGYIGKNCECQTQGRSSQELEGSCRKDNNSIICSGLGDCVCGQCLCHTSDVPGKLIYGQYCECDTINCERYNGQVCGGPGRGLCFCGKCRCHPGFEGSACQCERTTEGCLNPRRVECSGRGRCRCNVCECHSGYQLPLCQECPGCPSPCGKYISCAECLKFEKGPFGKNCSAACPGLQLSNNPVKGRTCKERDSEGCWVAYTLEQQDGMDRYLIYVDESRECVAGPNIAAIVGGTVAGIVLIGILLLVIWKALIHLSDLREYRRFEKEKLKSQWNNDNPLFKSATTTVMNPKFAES
Summary of the method: (§2)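 Purified recombinant αMβ2, αM or β2 (from HEK293 lines) was coated overnight at 4°C in TBS with 10 mM n-octyl-β-D-glucopyranoside and postcoated with 0.5% PVP for 1 h at 37°C. Biotinylated Plg or Ang(1–4) (0–10 μM) was bound for 2 h at 37°C in the same buffer plus 1 mM CaCl₂/MgCl₂. Binding was detected with alkaline phosphatase–avidin and pNPP at A405. Kd came from a one-site binding fit.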

[7] = biological target: recombinant purified β2 subunit (Homo sapiens, UniProt P05107); test: Solid-phase binding to purified β2 subunit; details: solid-phase binding, αM versus β2
Sequence of recombinant purified β2 subunit (P05107 23-769): as the sequence (P05107 23-769, other chains not shown) above
Summary of the method: as §2

αMβ2 on K562 cells = test: Soluble ligand binding to K562 cells expressing αMβ2, FACS; design: species or system human; details: 40 min, 37 °C
Summary of the method: (§3)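 Transiently transfected K562 cells were incubated with soluble Alexa 488-labelled Plg or Ang(1–4) for 40 min at 37°C in HBSS containing 1 mM CaCl₂ and 1 mM MgCl₂. Cells were washed twice and bound ligand was quantified by FACS; three independent experiments. For inhibition, cells were pretreated for 20 min at 37°C with function-blocking anti-αM or anti-β2 mAbs (20 μg/ml) or NIF (20 nM).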

αM subunit on K562 cells = test: Soluble ligand binding to K562 cells expressing αM, FACS; design: species or system human; details: 40 min, 37 °C
Summary of the method: as §3

β2 subunit on K562 cells = test: Soluble ligand binding to K562 cells expressing β2, FACS; design: species or system human; details: 40 min, 37 °C
Summary of the method: as §3

[8] = system: mock-transfected K562 cells; test: Apoptosis of mock-transfected K562 cells, annexin V, FACS; format: cell-based, human; details: 16 h, 37 °C; proteins 1 μM, peptides 100 μM; no ligand 81 ± 8; mean ± SEM, n = 5
[9] = system: αM^(Ile316→Gly)β2 on K562 cells; test: Adhesion of K562 cells expressing αM^; format: cell-based, human; details: K562 αM^(Ile316→Gly)β2, data not shown
Bax [10] = test: Bax cleavage in K562 cell lysates, Western blot; format: cell-based, human; details: K562 αMβ2 transfectants, 24 h, 37 °C; proteins 1 μM, peptides 100 μM
caspase-3 [11] = test: Caspase-3 cleavage in K562 cell lysates, Western blot; format: cell-based, human; details: K562 αMβ2 transfectants, 24 h, 37 °C; proteins 1 μM, peptides 100 μM
caspase-8 [12] = test: Caspase-8 cleavage in K562 cell lysates, Western blot; format: cell-based, human; details: K562 αMβ2 transfectants, 24 h, 37 °C; proteins 1 μM, peptides 100 μM
Akt [13] = test: Akt phosphorylation in transfected K562 cells, Western blot; format: cell-based, human; details: 37 °C
Summary of the method: (§4)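 Transiently transfected K562 cells (αM, β2, αMβ2 or mock) were exposed to ligands for 30 min at 37°C and lysed in ice-cold buffer. Equal protein was run on SDS-PAGE and blotted with the PathScan Multiplex Western Cocktail I, then reprobed for total ERK1/2; blots shown are representative of three experiments.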

ERK1/2 [14] = test: ERK1/2 phosphorylation in transfected K562 cells, Western blot; format: cell-based, human; details: 37 °C
Summary of the method: as §4

apoptotic PMNs = test: Competition with annexin V-FITC binding to apoptotic PMNs; format: cell-based, human; details: 0–10 μM, data not shown
human PMNs = details: Plg 1 μM, 16 h, 37 °C; media alone 90 ± 21; mean ± SEM, n = 6

affinity of αMβ2 for Plg relative to Ang(1–4) [6]: ~ 10 fold
Substance: plasminogen [Plg]
22-kDa Bax fragment (Bax [1]): absent
caspase-8 fragment (caspase-8 [2]): absent
18-kDa caspase-3 fragment (caspase-3 [3]): absent
Akt phosphorylation (Akt [4]): robust Akt phosphorylation
ERK1/2 activation (ERK1/2 [5]): induced ERK1/2 activation
αMβ2 macroclusters on PMN surface (αMβ2): detected
recognition by individual integrin subunits (in words) [7]: interacted with the individual αM and β2 subunits with similar affinities
soluble ligand binding, αMβ2 cells (in words) (αMβ2 on K562 cells): bound both ligands
soluble ligand binding, αM cells (in words) (αM subunit on K562 cells): bound both ligands
soluble ligand binding, β2 cells (in words) (β2 subunit on K562 cells): bound soluble Plg
K562 early/late apoptosis (% annexin V+ cells), mock [8]: 78 ± 10%
adhesion to Plg versus wild type [9]: enhanced adhesion to Plg
Bax cleavage product, αMβ2 cells (Bax [10]): not detected
caspase-3 cleavage product, αMβ2 cells (caspase-3 [11]): not detected
caspase-8 cleavage product, αMβ2 cells (caspase-8 [12]): not detected
Akt phosphorylation, αM, β2 and mock cells (Akt [13]; K562 expressing αM or β2, or mock-transfected, 30 min): not in K562 cells expressing the individual αM or β2 subunits (Fig. 6A) or mock-transfected cells
Akt activation, tailless and chimeric αMβ2 (Akt [13]; K562 expressing αM(1119Δ)β2, αMβ2(728Δ) or αM/αLβ2, Plg, 30 min): no Akt activation could be detected
Akt phosphorylation, αMβ2 cells (Akt [13]; K562 expressing αMβ2, 30 min): robust Akt phosphorylation
ERK1/2 activation, αM cells (ERK1/2 [14]; K562 expressing αM, 30 min): strongly induced
ERK1/2 activation, αMβ2 cells (ERK1/2 [14]; K562 expressing αMβ2, 30 min): strongly induced
ERK1/2 phosphorylation, mock and β2 cells (ERK1/2 [14]; K562 mock or expressing β2, 30 min): poorly induced
competition with annexin V-FITC binding (apoptotic PMNs): did not compete with annexin V-FITC binding at any concentration tested
PMN early/late apoptosis (% annexin V+ cells), Plg alone (human PMNs): 32 ± 10% and 32 ± 105%

Source: PMC2978023 (Journal of immunology (Baltimore, Md. : 1950), 2008)
